ChEMBL document CHEMBL1125002, “Antiarthritic and suppressor cell inducing activity of azaspiranes: structure-function relationships of a novel class of immunomodulatory agents” (J Med Chem, 1990)
Calls of active or inactive are those of the source. No cut-off for these calls is given here.

Legend:
[1] = test system: Rattus norvegicus; test: Total starting number of animals upon administration at a dose of 30 mg/kg; 8/8; type: functional
[2] = test system: Rattus norvegicus; test: Adjuvant arthritic rat activity with respect to spirogermanium at a dose of 30 mg/kg; type: functional
Procedure, shortened: (§1)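 Lewis rats given adjuvant on day 0. Drug homogenized in aqueous 0.5% gum tragacanth, given orally at 10 mL/kg daily on days 0–10. Volume of the noninjected (secondary) hind paw measured on day 16 by mercury displacement. Activity is relative to non-drug controls and scaled to spirogermanium at 30 mg/kg, which is set at 1.00. Significance by Student's t test.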

[3] = test system: Rattus norvegicus; test: Adjuvant arthritic rat activity with respect to spirogermanium at a dose of 10 mg/kg; type: functional
[4] = test system: Rattus norvegicus; test: Adjuvant arthritic rat activity determined with respect to spirogermanium at a dose of 30 mg/kg; type: functional; procedure, shortened: as §1
[5] = test system: Rattus norvegicus; test: Total starting number of animals upon administration at a dose of 30 mg/kg; 7/7; type: functional
[6] = test system: Rattus norvegicus; test: Total starting number of animals upon administration at a dose of 10 mg/kg; 7/7; type: functional
[7] = test system: Rattus norvegicus; test: Total starting number of animals upon administration at a dose of 90 mg/kg; 0/7; type: functional
[8] = test system: Rattus norvegicus; test: Total starting number of animals upon administration at a dose of 30 mg/kg; 3/8; type: functional
[9] = test system: Rattus norvegicus; test: Total starting number of animals upon administration at a dose of 30 mg/kg; 6/6; type: functional
[10] = test system: Rattus norvegicus; test: Adjuvant arthritic rat activity with respect to spirogermanium at a dose of 30 mg/kg, active; type: functional, organism-based; set-up: dose 30 mg/kg
[11] = test system: Rattus norvegicus; test: Adjuvant arthritic rat activity with respect to spirogermanium at a dose of 15 mg/kg, inactive; type: functional, organism-based; set-up: dose 15 mg/kg
[12] = test system: Rattus norvegicus; test: Total starting number of animals upon administration at a dose of 15 mg/kg; 0/7; type: functional, organism-based; set-up: dose 15 mg/kg
[13] = test system: Rattus norvegicus; test: Total starting number of animals upon administration at a dose of 30 mg/kg; 0/7; type: functional
[14] = test system: Rattus norvegicus; test: Total starting number of animals upon administration at a dose of 60 mg/kg; 0/7; type: functional, organism-based; set-up: dose 60 mg/kg
[15] = test system: Rattus norvegicus; test: Total starting number of animals upon administration at a dose of 30 mg/kg; 5/6; type: functional
[16] = test system: Rattus norvegicus; test: (§2) Adjuvant arthritic rat activity with respect to spirogermanium at a dose of 60 mg/kg; type: functional
[17] = test system: Rattus norvegicus; test: Adjuvant arthritic rat activity with respect to spirogermanium at a dose of 15 mg/kg; type: functional; procedure, shortened: as §1
[18] = test system: Rattus norvegicus; test: Total starting number of animals upon administration at a dose of 15 mg/kg; 1/8; type: functional
[19] = test system: Rattus norvegicus; test: as §2; type: functional; procedure, shortened: as §1; remark: listed apart in the source
[20] = test system: Rattus norvegicus; test: Total starting number of animals upon administration at a dose of 60 mg/kg; 8/8; type: functional
[21] = test system: Rattus norvegicus; test: Total starting number of animals upon administration at a dose of 15 mg/kg; 8/8; type: functional
[22] = test system: Rattus norvegicus; test: Adjuvant arthritic rat activity with respect to spirogermanium at a dose of 25 mg/kg; type: functional
[23] = test system: Rattus norvegicus; test: Total starting number of animals upon administration at a dose of 25 mg/kg; 7/7; type: functional
[24] = test system: Rattus norvegicus; test: Total starting number of animals upon administration at a dose of 60 mg/kg; 5/8; type: functional
[25] = test system: Rattus norvegicus; test: Adjuvant arthritic rat activity with respect to spirogermanium at a dose of 7.5 mg/kg; type: functional; procedure, shortened: as §1
[26] = test system: Rattus norvegicus; test: Total starting number of animals upon administration at a dose of 15 mg/kg; 2/8; type: functional
[27] = test system: Rattus norvegicus; test: Total starting number of animals upon administration at a dose of 7.5 mg/kg; 8/8; type: functional
[28] = test system: Rattus norvegicus; test: Total starting number of animals upon administration at a dose of 30 mg/kg; 0/8; type: functional
[29] = test system: Rattus norvegicus; test: Total starting number of animals upon administration at a dose of 60 mg/kg; 0/6; type: functional
[30] = test system: Rattus norvegicus; test: Total starting number of animals upon administration at a dose of 30 mg/kg; 7/8; type: functional

Compound	Survival [1]	Activity [4]	other results
CCCCCCCCCCC1CCC2(CC1)CCN(CCCN(C)C)C2 (stereo not given)	8		Activity [2]: 0.78
CCC1(CC)CCC2(CCN(CCCN(C)C)C2)CC1		0.57	Activity [3]: 0.1; Survival [5]: 7; Survival [6]: 7; Survival [7]: 0
CN(C)CCCN1CCC2(CCCCC2)C1	8	0.27	
CCCN(CCC)CCCN1CCC2(CCC(CCC)(CCC)CC2)C1	8	0.43	
CCCC1(CCC)CCC2(CCN(CCCN(C)C)CC2)CC1		1.02	Survival [8]: 3
CCCC1(CCC)CCC2(CCN(CCCN(CC)CC)C2)CC1 [ATIPRIMOD]	8	1.42	
CCCC1(CCC)CCC2(CCN(CCCNC)C2)CC1		1.55	Survival [9]: 6
CN(C)CCCN1CCC2(CCC(c3ccccc3)CC2)C1 (stereo not given)	8	0.25	
[3-(8,8-Diethyl-2-aza-8-germa-spiro[4.5]dec-2-yl)-propyl]-dimethyl-amine			Activity [10]: Active; Activity [11]: inactive; Survival [12]: 0; Survival [13]: 0; Survival [14]: 0
CCCC1(CCC)CCC2(CCN(CCCN)C2)CC1		0.91	Survival [15]: 5
CN(C)CCCN1CCC2(CC[Si](C)(C)CC2)C1	0		Activity [16]: 0
CC1CCCC2(CCN(CCCN(C)C)C2)C1.Cl (stereo not given)	8	0	
CCCC1(CCC)CCC2(CCN(CCCN3CCOCC3)C2)CC1.Cl		0	Activity [17]: 0; Survival [18]: 1; Survival [13]: 0
CCCC1(CCC)CCC2(CCN(CCCNC(C)=O)C2)CC1		0.24	Survival [9]: 6
CCCC1(CCC)CCC2(CCN(CCCO)C2)CC1.Cl			Activity [19]: 0.31; Survival [20]: 8
CC[Si]1(CC)CCC2(CCN(CCCN(C)C)C2)CC1	8	0.92	Activity [17]: 0.27; Survival [21]: 8
CN(C)CCCN1CCC2(CCC(C)(C)CC2)C1	8	0.12	
CN(C)CCCN1CCC2(CCCCC2)CC1	8	0.2	
CCCC1(CCC)CCC2(CCN(CCCCCCCN(C)C)C2)CC1	8		Activity [2]: 1.57
CCCC1(CCC)CCC2(CCN(CCCCN(C)C)C2)CC1	8	0.46	
CN(C)CCCN1CCC2(CCSCC2)C1			Activity [22]: 0; Survival [23]: 7

Compound	Survival [1]	Activity [4]	other results
CN(C)CCCN1CCC2(CCC(C(C)(C)C)CC2)CC1		0.33	Activity [3]: 0.04; Survival [5]: 7; Survival [6]: 7; Survival [7]: 0
CN(C)CCCN1CCC2(CCC3(CCCCCC3)CC2)C1	8	0.22	Activity [19]: 1.7; Survival [24]: 5
CN(C)CCCN1CCC2(CCC(C(C)(C)C)CC2)C1 (stereo not given)	8	0.31	
CCCC1(CCC)CCC2(CCN(CCCN3CCCCC3)C2)CC1	8	1.7	
CCCC1(CCC)CCC2(CCN(CCN(C)C)C2)CC1	8	0	
CN(C)CCCN1CCC2(CCCCCC2)C1.Cl	8	0.2	
CCC1(CC)CCC2(CCN(CCCN(C)C)CC2)CC1		0.3	Activity [3]: 0.03; Survival [5]: 7; Survival [6]: 7; Survival [7]: 0
CCCC1(CCC)CCC2(CCN(CCCCCCN(C)C)C2)CC1	8	1.2	
CCCC1(CCC)CCC2(CCN(CCCN3CCCC3)C2)CC1	8	1.03	
CN(C)CCCN1CCC2(CC3CCC2C3)C1.Cl (stereo not given)	8	0	Activity [19]: 0.1; Survival [20]: 8
CCCCN(CCCC)CCCN1CCC2(CCC(CCC)(CCC)CC2)C1	8	0.07	
CCCCC1(CCCC)CCC2(CCN(CCCN(C)C)C2)CC1			Activity [25]: 0.41; Survival [26]: 2; Survival [27]: 8; Survival [28]: 0
CCCC1(CCC)CCC2(CCN(CCCN(C)C)C2)CC1	8	1.35	Activity [17]: 0.18; Survival [21]: 8; Survival [29]: 0
CCCC1(CCC)CCC2(CCN(CCCCCN(C)C)C2)CC1	8	0.82	
CC(C)CC1(CC(C)C)CCC2(CCN(CCCN(C)C)C2)CC1		0.97	Survival [30]: 7
CCCCCC1(CCCCC)CCC2(CCN(CCCN(C)C)CC2)CC1			Activity [25]: 0.18; Activity [17]: 0.18; Survival [21]: 8; Survival [27]: 8; Survival [28]: 0
CCCC1(CCC)CCC2(CC1)CC[N+](C)(CCC[N+](C)(C)C)C2 (stereo not given)	8	0.05	
CC1CCC2(CC1)CCN(CCCN(C)C)CC2	8	0.25	
CCCCCC1(CCCCC)CCN(CCCN(C)C)C1.Cl	8	0.19	
CN(C)CCCN1CC2C3CCC(CC3)C2C1.Cl (stereo not given)	8	0.35	
